Results published in ChEMBL document CHEMBL2311397, “Design and synthesis of cyclopropylamide analogues of combretastatin-A4 as novel microtubule-stabilizing agents” (J Med Chem, 2013).

Legend:
Type in all cases: functional, cell-based
HeLa = assay: Cytotoxicity against human HeLa cells after 48 hrs by MTT assay
Summary of the method: (§1)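 Log-phase cells (40000–50000 cells/mL) grown in DMEM with 10% fetal calf serum (5% CO2, 37 °C) and exposed 48 h to five concentrations, 3–5 replicates. Read-out was MTT with absorbance at 570 nm; IC50 reported as mean ± SD of three independent experiments. Resistant A549 and HeLa sublines were made by stepwise paclitaxel selection; resistance index = IC50(resistant)/IC50(sensitive).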

[1] = Cytotoxicity against human QGY cells after 48 hrs by MTT assay; summary of the method: as §1
A549 = assay: Cytotoxicity against human A549 cells after 48 hrs by MTT assay; summary of the method: as §1
K562 = assay: Cytotoxicity against human K562 cells after 48 hrs by MTT assay; summary of the method: as §1
SW480 = assay: Cytotoxicity against human SW480 cells after 48 hrs by MTT assay; summary of the method: as §1

O=c1[nH]cc(F)c(=O)[nH]1 [FLUOROURACIL]
IC50 (HeLa; Homo sapiens, HeLa, 48 h): 143 µM
IC50 ([1]; Homo sapiens, QGY, 48 h): 126 µM
IC50 (A549; Homo sapiens, A549, 48 h): 56 µM
IC50 (K562; Homo sapiens, K562, 48 h): 114 µM
IC50 (SW480; Homo sapiens, SW480, 48 h): 158 µM

CCOC(=O)[C@@]1(C(=O)Nc2ccccc2)C[C@@H]1c1cc(OC)c(OC)c(OC)c1
IC50 (HeLa; Homo sapiens, HeLa, 48 h): > 100 µM
IC50 ([1]; Homo sapiens, QGY, 48 h): > 100 µM
IC50 (A549; Homo sapiens, A549, 48 h): > 100 µM
IC50 (K562; Homo sapiens, K562, 48 h): > 100 µM
IC50 (SW480; Homo sapiens, SW480, 48 h): > 100 µM

CCOC(=O)[C@@]1(C(=O)NCc2ccc(C)cc2)C[C@H]1c1cc(OC)c(OC)c(OC)c1
IC50 (HeLa; Homo sapiens, HeLa, 48 h): 19.7 µM
IC50 ([1]; Homo sapiens, QGY, 48 h): 26.4 µM
IC50 (A549; Homo sapiens, A549, 48 h): 17.1 µM
IC50 (K562; Homo sapiens, K562, 48 h): > 100 µM
IC50 (SW480; Homo sapiens, SW480, 48 h): > 100 µM

COc1cc([C@@H]2C[C@@]2(CO)C(=O)Nc2ccccc2Cl)cc(OC)c1OC
IC50 (HeLa; Homo sapiens, HeLa, 48 h): 13.3 µM
IC50 ([1]; Homo sapiens, QGY, 48 h): 24.5 µM
IC50 (A549; Homo sapiens, A549, 48 h): 11.4 µM
IC50 (K562; Homo sapiens, K562, 48 h): 18.4 µM
IC50 (SW480; Homo sapiens, SW480, 48 h): 10.7 µM

CCOC(=O)[C@]1(C(=O)NCc2ccc(C)cc2)C[C@@H]1c1cc(OC)c(OC)c(OC)c1
IC50 (HeLa; Homo sapiens, HeLa, 48 h): > 100 µM
IC50 ([1]; Homo sapiens, QGY, 48 h): > 100 µM
IC50 (A549; Homo sapiens, A549, 48 h): 34.9 µM
IC50 (K562; Homo sapiens, K562, 48 h): 20.4 µM
IC50 (SW480; Homo sapiens, SW480, 48 h): > 100 µM

CCOC(=O)C1(C(=O)NCCc2ccc(F)cc2)CC1c1cc(OC)c(OC)c(OC)c1 (trans isomer)
IC50 (HeLa; hela): 35 µM
IC50 (A549; a549): > 100 µM
IC50 (SW480; sw480): 40.3 µM

CCOC(=O)C1(C(=O)Nc2ccccc2Cl)CC1c1cc(OC)c(OC)c(OC)c1 (stereo in doubt; cis)
IC50 (HeLa; hela): 22.1 µM
IC50 ([1]; Homo sapiens, QGY, 48 h): 36.1 µM
IC50 (A549; Homo sapiens, A549, 48 h): 18 µM
IC50 (K562; k562): 41.4 µM
IC50 (SW480; sw480): 27.2 µM

COc1cc([C@H]2C[C@@]2(CO)C(=O)Nc2ccccc2)cc(OC)c1OC
IC50 (HeLa; Homo sapiens, HeLa, 48 h): > 100 µM
IC50 ([1]; Homo sapiens, QGY, 48 h): > 100 µM
IC50 (A549; Homo sapiens, A549, 48 h): > 100 µM
IC50 (K562; Homo sapiens, K562, 48 h): > 100 µM
IC50 (SW480; Homo sapiens, SW480, 48 h): > 100 µM

CCOC(=O)C1(C(=O)Nc2ccccc2[N+](=O)[O-])CC1c1cc(OC)c(OC)c(OC)c1 (trans isomer)
IC50 (HeLa; hela): 35.1 µM
IC50 ([1]; qgy): > 100 µM
IC50 (A549; a549): 30.9 µM
IC50 (K562; k562): > 100 µM
IC50 (SW480; sw480): 31.8 µM

CCOC(=O)C1(C(=O)NCc2ccc(F)cc2)CC1c1cc(OC)c(OC)c(OC)c1 (trans isomer)
IC50 (HeLa; hela): 27.8 µM
IC50 ([1]; qgy): > 100 µM
IC50 (A549; a549): 34.1 µM
IC50 (K562; k562): 43.1 µM
IC50 (SW480; sw480): 28.4 µM

CCOC(=O)C1(C(=O)NCCc2ccccc2F)CC1c1cc(OC)c(OC)c(OC)c1 (trans isomer)
IC50 (HeLa; hela): > 100 µM
IC50 ([1]; qgy): 46.8 µM
IC50 (A549; a549): 31.1 µM
IC50 (K562; k562): 79.1 µM
IC50 (SW480; sw480): 16.9 µM

COc1cc([C@@H]2C[C@]2(CO)C(=O)NCc2ccc(C)cc2)cc(OC)c1OC
IC50 (HeLa; Homo sapiens, HeLa, 48 h): 17.4 µM
IC50 ([1]; Homo sapiens, QGY, 48 h): 25.1 µM
IC50 (A549; Homo sapiens, A549, 48 h): 10.5 µM
IC50 (K562; Homo sapiens, K562, 48 h): > 100 µM
IC50 (SW480; Homo sapiens, SW480, 48 h): 26.8 µM

COc1ccc(/C=C\c2cc(OC)c(OC)c(OC)c2)cc1O [COMBRETASTATIN A4]
IC50 (HeLa; Homo sapiens, HeLa, 48 h): 0.0021 µM
IC50 ([1]; Homo sapiens, QGY, 48 h): 0.0265 µM
IC50 (A549; Homo sapiens, A549, 48 h): 0.0056 µM
IC50 (K562; Homo sapiens, K562, 48 h): 0.0048 µM
IC50 (SW480; Homo sapiens, SW480, 48 h): 0.0182 µM

CCOC(=O)C1(C(=O)Nc2ccc(OC)cc2)CC1c1cc(OC)c(OC)c(OC)c1 (stereo in doubt)
IC50 (HeLa; hela): > 100 µM
IC50 ([1]; qgy): > 100 µM
IC50 (A549; a549): > 100 µM
IC50 (SW480; sw480): > 100 µM

COc1cc([C@H]2C[C@]2(CO)C(=O)Nc2ccccc2)cc(OC)c1OC
IC50 (HeLa; Homo sapiens, HeLa, 48 h): > 100 µM
IC50 ([1]; Homo sapiens, QGY, 48 h): > 100 µM
IC50 (A549; Homo sapiens, A549, 48 h): > 100 µM
IC50 (K562; Homo sapiens, K562, 48 h): > 100 µM
IC50 (SW480; Homo sapiens, SW480, 48 h): > 100 µM

CCOC(=O)[C@@]1(C(=O)Nc2ccccc2)C[C@H]1c1cc(OC)c(OC)c(OC)c1
IC50 (HeLa; Homo sapiens, HeLa, 48 h): > 100 µM
IC50 ([1]; Homo sapiens, QGY, 48 h): 48.7 µM
IC50 (A549; Homo sapiens, A549, 48 h): 65.9 µM
IC50 (K562; Homo sapiens, K562, 48 h): > 100 µM
IC50 (SW480; Homo sapiens, SW480, 48 h): > 100 µM

CCOC(=O)C1(C(=O)Nc2ccc(OC)cc2)CC1c1cc(OC)c(OC)c(OC)c1 (cis isomer)
IC50 (HeLa; Homo sapiens, HeLa, 48 h): 81.6 µM
IC50 ([1]; Homo sapiens, QGY, 48 h): 86.1 µM
IC50 (A549; Homo sapiens, A549, 48 h): 61.4 µM
IC50 (K562; Homo sapiens, K562, 48 h): > 100 µM
IC50 (SW480; Homo sapiens, SW480, 48 h): 66.3 µM

CCOC(=O)C1(C(=O)NCc2ccc(C)cc2)CC1c1cc(OC)c(OC)c(OC)c1 (trans isomer)
IC50 (HeLa; hela): 25.6 µM
IC50 ([1]; qgy): 37.9 µM
IC50 (A549; a549): 21.4 µM
IC50 (SW480; sw480): > 100 µM

CCOC(=O)C1(C(=O)NCCc2cccc(F)c2)CC1c1cc(OC)c(OC)c(OC)c1 (cis isomer)
IC50 (HeLa; hela): 28.1 µM
IC50 ([1]; qgy): 39.9 µM
IC50 (A549; Homo sapiens, A549, 48 h): 52.3 µM
IC50 (K562; Homo sapiens, K562, 48 h): 76.1 µM
IC50 (SW480; sw480): 35.5 µM

CCOC(=O)[C@@]1(C(=O)Nc2ccccc2Cl)C[C@@H]1c1cc(OC)c(OC)c(OC)c1
IC50 (HeLa; Homo sapiens, HeLa, 48 h): > 100 µM
IC50 ([1]; Homo sapiens, QGY, 48 h): > 100 µM
IC50 (A549; Homo sapiens, A549, 48 h): 29 µM
IC50 (K562; Homo sapiens, K562, 48 h): 49.4 µM
IC50 (SW480; Homo sapiens, SW480, 48 h): 46.7 µM

COc1cc([C@H]2C[C@@]2(CO)C(=O)NCc2ccc(C)cc2)cc(OC)c1OC
IC50 (HeLa; Homo sapiens, HeLa, 48 h): > 100 µM
IC50 ([1]; Homo sapiens, QGY, 48 h): > 100 µM
IC50 (A549; Homo sapiens, A549, 48 h): 63.8 µM
IC50 (K562; Homo sapiens, K562, 48 h): > 100 µM
IC50 (SW480; Homo sapiens, SW480, 48 h): > 100 µM

CCOC(=O)C1(C(=O)Nc2ccccc2)CC1c1cc(OC)c(OC)c(OC)c1 (cis isomer)
IC50 (HeLa; Homo sapiens, HeLa, 48 h): > 100 µM
IC50 ([1]; Homo sapiens, QGY, 48 h): 59.3 µM
IC50 (A549; Homo sapiens, A549, 48 h): 31.5 µM
IC50 (K562; Homo sapiens, K562, 48 h): > 100 µM
IC50 (SW480; sw480): 49 µM

CCOC(=O)C1(C(=O)NCc2ccc(OC)cc2)CC1c1cc(OC)c(OC)c(OC)c1 (cis isomer)
IC50 (HeLa; Homo sapiens, HeLa, 48 h): > 100 µM
IC50 ([1]; Homo sapiens, QGY, 48 h): > 100 µM
IC50 (A549; Homo sapiens, A549, 48 h): > 100 µM
IC50 (K562; Homo sapiens, K562, 48 h): > 100 µM
IC50 (SW480; Homo sapiens, SW480, 48 h): > 100 µM
